# ABHD4 inh: ABHD4 inhibitors, primary screen, biochemical, fluorescence polarization, mouse. (Lyso)-N-acylphosphatidylethanolamine lipase (Mus musculus), Q8VD66. purified mABHD4, FP-Rh probe fluorescence polarization. inhibition, % at 8.92 µM. hit rate 0.54% among 370,000;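 active = inhibition exceeding the mean over every tested compound plus 3 SD, cut at about 30% in these data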;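 note: 0% = plate median of compound wells and 100% = S159A mutant with DMSO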
#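 System: mouse ABHD4 enzyme, wild type / Medium: HEPES pH 7.0, NaCl, Pluronic buffer / Reagent: FP-Rh activity-based fluorescent probe / Control set: S159A mutant high control, sample median low control / Detection: fluorescence polarization with parallel and perpendicular emission, 525/598 nm / Schedule: 45 min + 60 min at 25 °C / Compound dosing: 8.92 µM, single dose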
# PRMT1 FP inh: PRMT1 methyltransferase inhibitors, primary screen, biochemical, fluorescence polarization; Protein arginine N-methyltransferase 1 (Homo sapiens), Q99873; hit rate 1.3% among 370,000; recombinant PRMT1, activity-based probe fluorescence polarization; inhibition, % at 2.79 µM;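 active = inhibition above about 21% made by adding two undisclosed values, limit read from the data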
# Target sequence (Q99873 whole entry, looked up): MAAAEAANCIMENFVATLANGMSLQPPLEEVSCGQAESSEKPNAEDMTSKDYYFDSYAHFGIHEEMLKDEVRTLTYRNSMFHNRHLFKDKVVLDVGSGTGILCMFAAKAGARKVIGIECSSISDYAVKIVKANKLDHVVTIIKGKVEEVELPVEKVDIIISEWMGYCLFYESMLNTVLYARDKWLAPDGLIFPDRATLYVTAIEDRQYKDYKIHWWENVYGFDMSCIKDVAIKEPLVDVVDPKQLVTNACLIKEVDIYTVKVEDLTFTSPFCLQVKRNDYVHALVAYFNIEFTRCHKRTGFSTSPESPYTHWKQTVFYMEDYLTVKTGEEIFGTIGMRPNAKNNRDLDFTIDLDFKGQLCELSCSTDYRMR
# HTRA1 inh: HTRA1 serine protease inhibitors, primary screen, biochemical, fluorescence polarization, HTS | AID 504803, 2011 | hit rate 0.5% among 340,000 | inhibition, % at 5.96 µM | Q92743 | recombinant HTRA1, FP-rhodamine activity-based probe; in the data active = inhibition above about 36%;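 note: 0% = enzyme with DMSO and 100% = wells lacking enzyme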
# rCAG binder: binders of r(CAG) RNA repeats, primary screen, biochemical, fluorescence; r(CAG) RNA repeat, TO-PRO-1 dye displacement fluorescence; inhibition, % at 3 µM; hit rate 1.3% among 370,000; AID 651821, 2012;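 active = inhibition above the plate cutoff, the mean of all test compounds on that plate plus 3 SD, cut at about 35% in these data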;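 note: 0% = DMSO alone and 100% = 100 µM mitoxantrone as full dye displacement; higher means more dye released from RNA so lower well fluorescence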
# DAGLB inhibitor: DAGLB lipase inhibitors, primary screen, biochemical, fluorescence, HTS; inhibition, % at 5.17 µM; hit rate 0.059% among 340,000; Diacylglycerol lipase-beta (Homo sapiens), Q8NCG7; AID 504411, 2011; HEK293T DAGLB membrane lysate, EnzChek fluorogenic substrate; in the data active = inhibition above about 34%;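 note: 0% = enzyme with vehicle and 100% = wells lacking enzyme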
# LEDGF integ inh: blockers of LEDGF/p75-dependent integrase strand transfer – biochemical, TR-FRET, high throughput, primary screen | hit rate 0.64% among 370,000 | AID 743269, 2014 | inhibition, % at 3.7 µM | HIV-1 integrase (with human LEDGF/p75) | TR-FRET IN-LEDGF/p75 DNA integration, Eu/Cy5;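 active = inhibition above the screen-wide mean plus 3 SD, cut at about 13% in these data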;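 note: signal is the Cy5 over europium emission ratio at 671 and 618 nm; 0% = plate median of compound wells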
# ABHD4 confirm: ABHD4 inhibitors, retest, confirmation, biochemical, fluorescence polarization, mouse | shares compounds with ABHD4 inh | purified mABHD4, FP-Rh probe fluorescence polarization | inhibition, % at 8.92 µM | hit rate 55% among 1,800 | AID 720658, 2013;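 active = mean inhibition across replicates above the hit cutoff set in the primary screen, cut at about 30% in these data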;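 note: 0% = wild-type ABHD4 with DMSO and 100% = catalytically dead S159A mutant with DMSO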
# An asterisk follows results filed as active; / = no result given; + = active, no number. In the library only some 3.2% were active in any assay of this set; here they are far more common.
SMILES,ABHD4 inh,PRMT1 FP inh,HTRA1 inh,rCAG binder,DAGLB inhibitor,LEDGF integ inh,ABHD4 confirm
O=C(N1CCC(C(O)(c2ccccc2)c2ccccc2)CC1)n1ncc(C(O)(c2ccccc2)c2ccccc2)n1,69.9*,-1.8,/,/,/,-0.9,68.5*
CCN(CC)S(=O)(=O)c1ccc(C(=O)NCc2ccc3c(c2)OCO3)cc1,6.9,2.9,-1.2,-3.3,-1.8,-3.4,/
CNC[C@H](CC1CCCCC1)NC[C@H](Cc1ccccc1)NCCC12CC3CC(CC(C3)C1)C2,48.3*,1.0,-4.9,12.6,-10.2,6.9,74.8*
CCCN(CCC)C(=O)CSc1nc2c(sc(=S)n2-c2ccc(OCC)cc2)c(=O)[nH]1,11.8,-0.7,-6.1,24.5,22.8,4.2,/
N#CCSCC(=O)Nc1ccc(Cl)cc1,0.0,13.8,5.9,-0.7,-2.9,2.5,/
Cc1ccc(-c2nn(Cc3ccccc3)cc2/C=C/C(=O)O)cc1,9.0,0.9,-4.5,2.6,6.5,-1.7,/
S=c1[nH]nc(-c2cccnc2)n1/N=C/C=C/c1ccco1,4.1,6.3,8.3,5.5,0.3,0.0,/
Cc1cc(O)c(-c2cc(O)c(C)cc2O)cc1O,32.0*,87.5*,9.2,5.4,0.7,6.2,25.9
O=S1(=O)c2ccccc2N=NN1Cc1ccc(Cl)cc1,45.6*,6.4,11.2,23.7,2.6,-2.2,54.0*
CCCN1CCC(=O)N([C@H](CO)CC(C)C)CC1,5.2,0.3,1.0,-5.2,-1.2,1.2,/
CCOc1ccccc1NC(=O)C(OC(=O)c1ccccc1NS(=O)(=O)c1cccs1)c1ccccc1 (configuration not stated),-7.4,-4.2,-23.1,6.3,-4.6,0.5,/
CCOC(=O)C1CCCN(c2c(NCCc3ccc(Cl)cc3)c(=O)c2=O)C1 (configuration not stated),1.4,-0.5,2.7,-4.1,-0.1,-3.4,/
Cc1cc(NC(=O)C2CC(=O)N(c3ccc(Cl)cc3)C2)no1 (configuration not stated),-2.1,0.7,-0.7,0.7,-2.9,-0.4,/
COc1ccc(NC2CC(=O)N(c3ccccc3)C2=O)cc1 (configuration not stated),-4.1,-0.5,-2.6,1.8,0.1,-0.1,/
O=C1N=c2ccccc2=C1c1sc(=S)n(-c2ccc(O)cc2)c1O,38.1*,17.1,8.0,20.4,1.4,-2.3,25.2
CCOC(=O)c1c(C)n2c3c(cc(C)cc13)CCC2,30.6*,-0.7,-4.0,-2.4,-4.2,1.2,-4.0
COc1cccc(-c2noc(Cn3nc(C(=O)O)c4ccccc4c3=O)n2)c1,4.5,-0.9,10.6,-3.4,-1.0,2.8,/
CN(CC(=O)Nc1ccc(F)c(F)c1F)C(=O)Cc1ccc(S(=O)(=O)N2CCOCC2)s1,2.4,1.7,4.0,5.2,-1.1,-1.9,/
COc1ccc(S[C@@H](CCN2CC[C@H](NC(=O)OCc3ccccc3)CCC2=O)c2ccccc2)cc1,-9.6,1.0,-61.8,-3.4,-2.3,-2.9,/
C#CCOc1ccc(/C=C2/C(=O)N(c3cccc(C(=O)O)c3)N=C2C)cc1OC,7.4,6.1,14.3,7.4,-10.8,-0.8,/
CCS(=O)(=O)c1nn2c(N)c(/C=C3/C=CC(=O)C(OC)=C3)c(=O)nc2s1,3.1,1.8,-2.9,5.2,1.0,3.7,/
Cc1cc2nc(-c3ccc(Cl)cc3)c(Cc3cccc(Cl)c3)n2c(C)c1Br,-41.8,-1.0,/,25.4,/,4.6,/
Nc1[nH]c(C(=O)c2ccccc2)c(-c2cccc(C(F)(F)F)c2)c1C(=O)NCCc1c[nH]c2ccccc12,30.5*,0.3,/,3.7,/,1.0,3.0
Clc1ccc(/C=N/c2c(-c3ccco3)nc3ccccn23)cc1,40.9*,14.4,34.4,6.4,2.7,11.5,11.9
Cc1cccc(C(=O)Nc2sc(-c3ccccc3)cc2C(=O)O)c1,51.2*,8.3,-11.3,93.8*,10.0,-3.3,52.6*
CCOC(=O)C1CCCN(C(=O)C2COc3ccccc3O2)C1 (configuration not stated),45.1*,8.9,-4.4,-8.4,-0.2,1.0,-0.9
NS(=O)(=O)c1ccc(NC(=S)NC(=O)C2CCCCC2)cc1,-14.1,-1.7,3.5,4.0,-1.3,4.8,/

# Compound activity (PubChem)
